# In ChEMBL document CHEMBL1671829, “Activation of Neuropeptide FF Receptors by Kisspeptin Receptor Ligands” (ACS Med Chem Lett, 2011):
# Active and inactive are the calls of the source. No cut-off for these calls is given here.
# Experiments:
# [1] = molecular target: T1, Neuropeptide FF receptor 1 (Homo sapiens, UniProt Q9GZQ6); test: Displacement of (D-[125I]Tyr1, MePhe3)-NPFF from NPFFR1 after 2 hrs
# How it was run: (§1)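 Dose–response inhibition of (d-[125I]Tyr1, MePhe3)-NPFF binding to NPFFR1 or NPFFR2. IC50 is the concentration giving 50% inhibition of radioligand binding, taken from dose–response curves built from triplicate data points.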
# [2] = molecular target: T2, Neuropeptide FF receptor 2 (Homo sapiens, UniProt Q9Y5X5); test: Displacement of (D-[125I]Tyr1, MePhe3)-NPFF from NPFFR2 after 2 hrs; how it was run: as §1
# [3] = molecular target: T3, Galanin receptor type 1 (Homo sapiens) (UniProt P47211); test: Displacement of [125I]-Tyr9-galanin from GalR1 at 10 uM after 1 hr
# T3 sequence (whole entry): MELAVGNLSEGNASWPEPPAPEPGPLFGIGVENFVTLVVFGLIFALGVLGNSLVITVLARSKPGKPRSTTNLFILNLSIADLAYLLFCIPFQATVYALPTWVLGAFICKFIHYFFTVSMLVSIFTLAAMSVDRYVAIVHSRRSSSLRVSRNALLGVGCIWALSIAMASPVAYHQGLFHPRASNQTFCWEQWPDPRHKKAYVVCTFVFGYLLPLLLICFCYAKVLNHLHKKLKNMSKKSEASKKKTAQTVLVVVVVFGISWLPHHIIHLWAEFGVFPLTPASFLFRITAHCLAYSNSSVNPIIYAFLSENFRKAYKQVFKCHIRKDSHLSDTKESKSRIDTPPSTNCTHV
# How it was run: (§2)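 Single-point radioligand binding inhibition on receptor membrane preparations, test peptide at 10 μM. Radioligands are [125I]Tyr9-galanin for GALR1–3, [125I]-prolactin-releasing peptide-20 for PrRPR, and (d-[125I]Tyr1, MePhe3)-NPFF for NPFFR1 and NPFFR2. Read-out is % inhibition of specific binding, mean of duplicate analyses.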
# [4] = molecular target: T4, Galanin receptor type 2 (Homo sapiens) (UniProt O43603); test: Displacement of [125I]-Tyr9-galanin from GalR2 at 10 uM after 1 hr; how it was run: as §2
# T4 sequence (whole entry): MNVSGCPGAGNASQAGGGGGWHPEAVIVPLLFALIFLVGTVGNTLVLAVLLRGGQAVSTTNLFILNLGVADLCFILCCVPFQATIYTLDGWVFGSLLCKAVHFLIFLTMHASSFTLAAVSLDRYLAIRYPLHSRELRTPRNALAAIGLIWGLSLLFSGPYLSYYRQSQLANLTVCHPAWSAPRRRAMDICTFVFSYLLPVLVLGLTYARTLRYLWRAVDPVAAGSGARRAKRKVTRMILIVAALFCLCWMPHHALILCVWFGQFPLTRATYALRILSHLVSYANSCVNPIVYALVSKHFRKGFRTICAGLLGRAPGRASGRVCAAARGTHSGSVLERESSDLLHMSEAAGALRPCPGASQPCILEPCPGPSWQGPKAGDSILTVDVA
# [5] = molecular target: T5, Galanin receptor type 3 (Homo sapiens) (UniProt O60755); test: Displacement of [125I]-Tyr9-galanin from GalR3 at 10 uM after 1 hr; how it was run: as §2
# T5 sequence (whole entry): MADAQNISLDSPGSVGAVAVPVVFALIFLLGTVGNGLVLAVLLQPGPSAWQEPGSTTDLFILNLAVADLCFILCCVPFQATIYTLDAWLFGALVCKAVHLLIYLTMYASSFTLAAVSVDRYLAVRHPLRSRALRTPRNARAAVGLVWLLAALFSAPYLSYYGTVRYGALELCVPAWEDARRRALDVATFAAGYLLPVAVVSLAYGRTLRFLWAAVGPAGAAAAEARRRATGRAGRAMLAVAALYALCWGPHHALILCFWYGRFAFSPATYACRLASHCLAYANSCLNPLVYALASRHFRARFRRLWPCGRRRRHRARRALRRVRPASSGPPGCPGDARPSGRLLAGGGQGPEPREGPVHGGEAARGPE
# [6] = molecular target: T6, Prolactin-releasing peptide receptor (Homo sapiens) (UniProt P49683); test: Displacement of [125I]-prolactin releasing peptide-20 from PrRPR at 10 uM after 30 mins; how it was run: as §2
# T6 sequence (whole entry): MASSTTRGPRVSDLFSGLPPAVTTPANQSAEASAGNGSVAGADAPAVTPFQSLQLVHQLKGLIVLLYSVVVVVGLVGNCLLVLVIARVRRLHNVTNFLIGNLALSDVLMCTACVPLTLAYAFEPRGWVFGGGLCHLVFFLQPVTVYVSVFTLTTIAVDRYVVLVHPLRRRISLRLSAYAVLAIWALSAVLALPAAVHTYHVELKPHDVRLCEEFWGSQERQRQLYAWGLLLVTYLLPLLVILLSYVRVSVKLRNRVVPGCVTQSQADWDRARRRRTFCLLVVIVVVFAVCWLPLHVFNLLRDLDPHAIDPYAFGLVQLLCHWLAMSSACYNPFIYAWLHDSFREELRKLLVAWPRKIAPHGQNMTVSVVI
# [7] = molecular target: T1, Neuropeptide FF receptor 1; test: Displacement of (D-[125I]Tyr1, MePhe3)-NPFF from NPFFR1 at 10 uM after 2 hrs; how it was run: as §2
# [8] = molecular target: T2, Neuropeptide FF receptor 2; test: Displacement of (D-[125I]Tyr1, MePhe3)-NPFF from NPFFR2 at 10 uM after 2 hrs; how it was run: as §2
# [9] = molecular target: T1, Neuropeptide FF receptor 1; test: Agonist activity at NPFFR1 expressed in HEK293T cells co-expressing Gqi5 assessed as increase of intracellular calcium mobilization after 1 hr; type: functional, cell-based; settings: HEK-293T
# [10] = molecular target: T2, Neuropeptide FF receptor 2; test: Agonist activity at NPFFR2 expressed in HEK293T cells co-expressing Gqi5 assessed as increase of intracellular calcium mobilization after 1 hr; type: functional, cell-based; settings: HEK-293T
# [11] = molecular target: T1, Neuropeptide FF receptor 1; test: Agonist activity at NPFFR1 expressed in HEK293T cells co-expressing Gqi5 assessed as increase of intracellular calcium mobilization at 0.24 uM after 1 hr; type: functional, cell-based; settings: HEK-293T
# Rattus norvegicus [12] = test: Increase of luteinizing hormone level in Wistar-imamichi rat plasma at 0.25 nmol, administered intracerebroventricularly in preoptic area after 3 hrs measured every 6 mins by double-antibody radioimmunoassay; type: functional, organism-based
# How it was run: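 Male rats given 0.25 nmol peptide into the preoptic area. Blood sampled every 6 min over 3 h; plasma LH expressed as area under the curve. Mean ± SEM of five or more experiments.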
# Rattus norvegicus [13] = organism: Rattus norvegicus; test: Increase of GnRH release in Wistar-imamichi rat median eminence at 1 uM after 30 mins by double-antibody radioimmunoassay; type: functional
# How it was run: (§3)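 Rat median eminence incubated in vitro with peptide. Released GnRH quantified by double-antibody radioimmunoassay with [125I]-labeled GnRH; mean ± SEM of triplicate or more experiments.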
# [14] = molecular target: T2, Neuropeptide FF receptor 2; test: Agonist activity at NPFFR2 expressed in CHO cells assessed as inhibition of forskolin-induced cAMP accumulation at up to 100 uM after 30 mins
# [15] = molecular target: T1, Neuropeptide FF receptor 1; test: Agonist activity at NPFFR1 expressed in CHO cells assessed as inhibition of forskolin-induced cAMP accumulation at up to 100 uM after 30 mins
# KiSS-1 receptor [16] = molecular target: T7, KiSS-1 receptor (Homo sapiens, UniProt Q969F8); test: Displacement of [125I]kisspeptin-15 from GPR54
# KiSS-1 receptor [17] = molecular target: T7, KiSS-1 receptor; test: Agonist activity at GPR54 expressed in CHO cells assessed as increase of intracellular calcium mobilization at 10 uM after 1 hr; type: functional, cell-based
# Rattus norvegicus [18] = organism: Rattus norvegicus; test: Increase of GnRH release in Wistar-imamichi rat median eminence at 0.1 uM after 30 mins by double-antibody radioimmunoassay; type: functional; how it was run: as §3
# T2 sequence (Q9Y5X5 whole entry): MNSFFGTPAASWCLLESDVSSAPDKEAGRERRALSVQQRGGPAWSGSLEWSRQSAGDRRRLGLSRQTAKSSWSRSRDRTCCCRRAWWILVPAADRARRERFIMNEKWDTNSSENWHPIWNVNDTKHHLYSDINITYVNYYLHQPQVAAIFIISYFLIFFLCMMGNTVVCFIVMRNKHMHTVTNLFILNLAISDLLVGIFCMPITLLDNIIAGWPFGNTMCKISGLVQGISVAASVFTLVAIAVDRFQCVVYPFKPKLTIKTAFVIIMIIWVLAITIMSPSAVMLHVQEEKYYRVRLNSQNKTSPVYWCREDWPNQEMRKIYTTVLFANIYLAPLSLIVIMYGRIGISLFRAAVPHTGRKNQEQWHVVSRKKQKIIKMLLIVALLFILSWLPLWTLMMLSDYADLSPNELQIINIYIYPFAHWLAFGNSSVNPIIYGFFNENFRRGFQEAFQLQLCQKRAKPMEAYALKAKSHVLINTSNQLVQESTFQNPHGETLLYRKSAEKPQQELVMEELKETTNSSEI
# T7 sequence (Q969F8 whole entry): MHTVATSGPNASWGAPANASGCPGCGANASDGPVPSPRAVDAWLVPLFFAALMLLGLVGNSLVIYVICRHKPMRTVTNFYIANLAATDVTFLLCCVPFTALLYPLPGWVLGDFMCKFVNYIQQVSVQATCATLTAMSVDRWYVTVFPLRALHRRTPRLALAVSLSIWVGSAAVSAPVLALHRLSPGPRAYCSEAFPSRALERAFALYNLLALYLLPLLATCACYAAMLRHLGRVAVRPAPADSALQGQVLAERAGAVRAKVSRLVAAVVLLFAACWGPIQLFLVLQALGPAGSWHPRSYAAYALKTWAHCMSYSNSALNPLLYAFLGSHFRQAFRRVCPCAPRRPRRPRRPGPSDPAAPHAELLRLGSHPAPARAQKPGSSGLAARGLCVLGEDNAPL
# T1 sequence (Q9GZQ6 whole entry): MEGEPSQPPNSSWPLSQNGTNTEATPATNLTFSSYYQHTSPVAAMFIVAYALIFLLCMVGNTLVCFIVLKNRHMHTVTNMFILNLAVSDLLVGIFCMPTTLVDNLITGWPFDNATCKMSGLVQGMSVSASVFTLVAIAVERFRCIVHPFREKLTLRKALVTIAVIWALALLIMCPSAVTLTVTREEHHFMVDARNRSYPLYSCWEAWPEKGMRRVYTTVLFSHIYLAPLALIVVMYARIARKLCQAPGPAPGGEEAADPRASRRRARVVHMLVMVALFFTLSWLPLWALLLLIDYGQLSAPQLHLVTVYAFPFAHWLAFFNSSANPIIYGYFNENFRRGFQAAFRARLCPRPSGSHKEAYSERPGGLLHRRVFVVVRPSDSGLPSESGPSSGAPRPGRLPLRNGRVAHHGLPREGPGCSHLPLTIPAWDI
Compound,IC50 [1] [nM],IC50 [2] [nM],Activity [11] [%],Activity (Rattus norvegicus [12]),inhibition [14],inhibition [15],IC50 (KiSS-1 receptor [16]) [nM],other results
CC(C)C[C@H](NC(=O)CNC(=O)[C@H](Cc1ccccc1)NC(=O)c1ccc(F)cc1)C(=O)N[C@@H](CCCN=C(N)N)C(=O)N[C@@H](Cc1c[nH]c2ccccc12)C(N)=O,160,1800,,,,,,
CC(C)C[C@H](/C=C/CNC(=O)[C@H](Cc1ccccc1)NC(=O)c1ccc(F)cc1)C(=O)N[C@@H](CCCNC(=N)N)C(=O)N[C@@H](Cc1c[nH]c2ccccc12)C(N)=O,,,52,Active,Active,Active,,Activity [3]: inactive; Activity [4]: inactive; Activity [5]: inactive; Activity [6]: 16.1%; Activity [7]: 88.3%; Activity [8]: 95.7%; Activity [9]: Dose-dependent effect; Activity [10]: Dose-dependent effect; Activity (Rattus norvegicus [13]): Active
CC(C)C[C@H](NC(=O)CNC(=O)[C@H](Cc1ccccc1)NC(=O)c1ccc(F)cc1)C(=O)N[C@@H](CCCNC(=N)N)C(=O)N[C@@H](Cc1c[nH]c2ccccc12)C(N)=O,,,49,Active,Active,Active,,Activity [3]: inactive; Activity [4]: inactive; Activity [5]: inactive; Activity [6]: 21.1%; Activity [7]: 99.4%; Activity [8]: 90.7%; Activity [9]: Dose-dependent effect; Activity [10]: Dose-dependent effect; Activity (Rattus norvegicus [13]): Active
NC(=O)[C@H](Cc1ccccc1)NC(=O)[C@H](CCCN=C(N)N)NC(=O)C12CC3CC(CC(C3)C1)C2,,,,,,,830,
H-SLAAPQRF-OH,1.9,0.79,,,,,> 30000,
N=C(N)NCCC[C@H](NC(=O)C12CC3CC(CC(C3)C1)C2)C(=O)N[C@@H](Cc1ccccc1)C(N)=O,,,,,,,,Activity (KiSS-1 receptor [17]): inactive
CN(C)c1cccc2c(S(=O)(=O)N3CCC[C@H]3C(=O)N[C@@H](CCC(N)=O)C(=O)N[C@@H](CCCNC(=N)N)C(=O)N[C@@H](Cc3ccccc3)C(N)=O)cccc12,,,,,,,16000,Activity (KiSS-1 receptor [17]): inactive
CC(C)C[C@H](/C=C/CNC(=O)[C@H](Cc1ccccc1)NC(=O)c1ccc(F)cc1)C(=O)N[C@@H](CCCN=C(N)N)C(=O)N[C@@H](Cc1c[nH]c2ccccc12)C(N)=O,640,2400,,,,,,
CC(C)C[C@H](NC(=O)CNC(=O)[C@H](Cc1ccccc1)NC(=O)[C@H](CO)NC(=O)[C@H](CC(N)=O)NC(=O)[C@H](Cc1c[nH]c2ccccc12)NC(=O)[C@H](CC(N)=O)NC(=O)[C@@H](N)Cc1ccc(O)cc1)C(=O)N[C@@H](CCCNC(=N)N)C(=O)N[C@@H](Cc1ccccc1)C(N)=O [KISSPEPTIN-10],4.7,76,86,Active,Active,Active,,Activity (Rattus norvegicus [18]): Active
